# ChEMBL document CHEMBL4433205, “Dual Pharmacophores Explored via Structure-Activity Relationship (SAR) Matrix: Insights into Potent, Bifunctional Opioid Ligand Design” (J Med Chem, 2019)
# The source made the active and inactive calls.
# Biological target: T1, Mu-type opioid receptor (Rattus norvegicus, UniProt P33535)
# Assay: Agonist activity at rat mu opioid receptor expressed in rat C6 cell membranes assessed as stimulation of [35S]GTPgammaS binding measured after 1 hr
# Type: functional
# Details: not given
# In short: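 Membranes (10–20 μg protein/tube) from stably transfected cells incubated 1 h at 25°C in 50 mM Tris-HCl, 100 mM NaCl, 5 mM MgCl2, pH 7.4, with 0.1 nM [35S]-GTPγS, 30 μM GDP and varying test concentrations; filtration, scintillation counting.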
# T1 sequence (P33535 whole entry): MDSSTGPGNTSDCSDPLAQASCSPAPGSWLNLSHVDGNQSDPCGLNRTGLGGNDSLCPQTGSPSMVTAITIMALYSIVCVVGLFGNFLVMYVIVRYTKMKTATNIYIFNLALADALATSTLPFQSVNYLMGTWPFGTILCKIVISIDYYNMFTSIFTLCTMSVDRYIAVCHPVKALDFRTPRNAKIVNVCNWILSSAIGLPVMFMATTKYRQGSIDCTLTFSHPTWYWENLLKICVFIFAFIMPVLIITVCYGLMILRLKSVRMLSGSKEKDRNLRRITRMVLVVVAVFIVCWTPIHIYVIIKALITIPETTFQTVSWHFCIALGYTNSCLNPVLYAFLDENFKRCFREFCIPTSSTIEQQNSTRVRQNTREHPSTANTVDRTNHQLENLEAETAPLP
row,Compound,EC50
1,Cc1cc(O)cc(C)c1C[C@H](N)C(=O)N[C@@H]1CCN(S(C)(=O)=O)c2ccc(Cc3ccccc3)cc21.O=C(O)C(F)(F)F,0.23 nM
2,Cc1cc(O)cc(C)c1C[C@H](N)C(=O)N[C@@H]1CCN(C(=O)c2ccccc2)c2ccc(Cc3ccc4ccccc4c3)cc21.O=C(O)C(F)(F)F,7.9 nM

# Biological target: T2, Delta-type opioid receptor (Rattus norvegicus, UniProt P33533)
# T2 sequence (P33533 whole entry): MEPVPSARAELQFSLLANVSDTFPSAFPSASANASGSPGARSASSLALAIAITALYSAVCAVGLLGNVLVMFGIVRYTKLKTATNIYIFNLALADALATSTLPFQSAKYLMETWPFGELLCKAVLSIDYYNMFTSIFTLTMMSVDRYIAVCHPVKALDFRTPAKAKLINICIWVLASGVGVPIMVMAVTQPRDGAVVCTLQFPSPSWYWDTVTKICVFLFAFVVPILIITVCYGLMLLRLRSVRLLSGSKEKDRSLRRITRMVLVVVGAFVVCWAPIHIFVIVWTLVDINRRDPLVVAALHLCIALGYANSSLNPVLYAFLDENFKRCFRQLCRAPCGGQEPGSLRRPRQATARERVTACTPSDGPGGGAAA
# Assay: Displacement of [3H]diprenorphine from rat delta opioid receptor expressed in rat C6 cell membranes measured after 1 hr by liquid scintillation counting method
# Details: not given
row,Compound,Ki
1,Cc1cc(O)cc(C)c1C[C@H](N)C(=O)N[C@@H]1CCN(S(C)(=O)=O)c2ccc(Cc3ccccc3)cc21.O=C(O)C(F)(F)F,0.41 nM
2,Cc1cc(O)cc(C)c1C[C@H](N)C(=O)N[C@@H]1CCN(C(=O)c2ccccc2)c2ccc(Cc3ccc4ccccc4c3)cc21.O=C(O)C(F)(F)F,0.46 nM

# Biological target: Mu-type opioid receptor (Rattus norvegicus) (UniProt P33535)
# Sequence (P33535 whole entry): as the sequence (P33535 whole entry) above
# Assay: Agonist activity at rat mu opioid receptor expressed in rat C6 glioma cell membranes assessed as stimulation of [35S]GTPgammaS binding measured after 1 hr relative to DAMGO
# Type: functional
# Details: not given
row,Compound,Efficacy
1,Cc1cc(O)cc(C)c1C[C@H](N)C(=O)N[C@@H]1CCN(S(C)(=O)=O)c2ccc(Cc3ccccc3)cc21.O=C(O)C(F)(F)F,98%
2,Cc1cc(O)cc(C)c1C[C@H](N)C(=O)N[C@@H]1CCN(C(=O)c2ccccc2)c2ccc(Cc3ccc4ccccc4c3)cc21.O=C(O)C(F)(F)F,57%

# Biological target: T2, Delta-type opioid receptor
# Assay: Agonist activity at rat delta opioid receptor expressed in rat C6 cell membranes assessed as stimulation of [35S]GTPgammaS binding measured after 1 hr
# Type: functional
# Details: c6
row,Compound,EC50
1,Cc1cc(O)cc(C)c1C[C@H](N)C(=O)N[C@@H]1CCN(C(=O)c2ccccc2)c2ccc(Cc3ccc4ccccc4c3)cc21.O=C(O)C(F)(F)F,Not Active

# Same assay, conditions: read-out: EC50
row,Compound,EC50
1,Cc1cc(O)cc(C)c1C[C@H](N)C(=O)N[C@@H]1CCN(S(C)(=O)=O)c2ccc(Cc3ccccc3)cc21.O=C(O)C(F)(F)F,12 nM

# Biological target: T3, Kappa-type opioid receptor (Homo sapiens, UniProt P41145)
# T3 sequence (P41145 whole entry): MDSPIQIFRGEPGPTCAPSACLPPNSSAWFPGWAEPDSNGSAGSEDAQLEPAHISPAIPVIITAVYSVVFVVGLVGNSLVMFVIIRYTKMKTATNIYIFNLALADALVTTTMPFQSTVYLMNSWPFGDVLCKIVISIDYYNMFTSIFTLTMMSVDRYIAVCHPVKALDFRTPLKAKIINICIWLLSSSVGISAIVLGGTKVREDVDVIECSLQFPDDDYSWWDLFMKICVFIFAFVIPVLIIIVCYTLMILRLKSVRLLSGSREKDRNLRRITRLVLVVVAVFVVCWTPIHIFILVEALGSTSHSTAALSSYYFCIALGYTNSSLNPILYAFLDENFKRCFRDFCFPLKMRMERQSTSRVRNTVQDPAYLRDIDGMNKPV
# Assay: Agonist activity at human kappa opioid receptor expressed in CHO cell membranes assessed as stimulation of [35S]GTPgammaS binding to G protein incubated for 1 hr relative to U69,593
# Type: functional
# Details: not given
row,Compound,Efficacy
1,Cc1cc(O)cc(C)c1C[C@H](N)C(=O)N[C@@H]1CCN(S(C)(=O)=O)c2ccc(Cc3ccccc3)cc21.O=C(O)C(F)(F)F,60%
2,Cc1cc(O)cc(C)c1C[C@H](N)C(=O)N[C@@H]1CCN(C(=O)c2ccccc2)c2ccc(Cc3ccc4ccccc4c3)cc21.O=C(O)C(F)(F)F,inactive

# Biological target: T1, Mu-type opioid receptor
# Assay: Displacement of [3H]diprenorphine from rat mu opioid receptor expressed in rat C6 cell membranes measured after 1 hr by liquid scintillation counting method
# Details: not given
# In short: (§1)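 Competition with 0.2 nM [3H]-diprenorphine on membranes (20 μg protein/tube) from stably transfected cells in 50 mM Tris-HCl pH 7.4, 1 h at room temperature with shaking; GF/C filtration, three washes, scintillation counting. Nonspecific binding defined with 10 μM naloxone.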
row,Compound,Ki
1,Cc1cc(O)cc(C)c1C[C@H](N)C(=O)N[C@@H]1CCN(S(C)(=O)=O)c2ccc(Cc3ccccc3)cc21.O=C(O)C(F)(F)F,0.06 nM
2,Cc1cc(O)cc(C)c1C[C@H](N)C(=O)N[C@@H]1CCN(C(=O)c2ccccc2)c2ccc(Cc3ccc4ccccc4c3)cc21.O=C(O)C(F)(F)F,0.26 nM

# Tested on: Mus musculus
# Assay: Antinociceptive activity in C57BL/6 mouse assessed as increase in latency to tail withdrawal up to 10 mg/kg, ip administered at 30 mins interval measured during compound dosing by warm water tail withdrawal assay relative to control
# Type: functional
# Details: not given
# In short: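 Male C57BL/6 mice, 20–30 g, 8–16 weeks. Saline ip, baseline latency 30 min later; then cumulative ip doses 1, 3.2, 10 mg/kg in 5% DMSO/saline at 30 min intervals, latency read 30 min after each. Tail tip (2–3 cm) in 50°C water, 20 s cutoff; expressed as % MPE (MPE = 20 s).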
row,Compound,MPE
1,Cc1cc(O)cc(C)c1C[C@H](N)C(=O)N[C@@H]1CCN(S(C)(=O)=O)c2ccc(Cc3ccccc3)cc21.O=C(O)C(F)(F)F,100%
2,Cc1cc(O)cc(C)c1C[C@H](N)C(=O)N[C@@H]1CCN(C(=O)c2ccccc2)c2ccc(Cc3ccc4ccccc4c3)cc21.O=C(O)C(F)(F)F,100%

# Biological target: Delta-type opioid receptor (Rattus norvegicus) (UniProt P33533)
# Sequence (P33533 whole entry): as the sequence (P33533 whole entry) above
# Assay: Agonist activity at rat delta opioid receptor expressed in rat C6 cell membranes assessed as stimulation of [35S]GTPgammaS binding incubated for 1 hr relative to DPDPE
# Type: functional
# Details: not given
row,Compound,Efficacy
1,Cc1cc(O)cc(C)c1C[C@H](N)C(=O)N[C@@H]1CCN(S(C)(=O)=O)c2ccc(Cc3ccccc3)cc21.O=C(O)C(F)(F)F,22%

# Tested on: not listed separately
# Assay: Lipophilicity, log P of the compound
# Type: physicochemical
# Details: octanol/water
row,Compound,logP
1,Cc1cc(O)cc(C)c1C[C@H](N)C(=O)N[C@@H]1CCN(S(C)(=O)=O)c2ccc(Cc3ccccc3)cc21.O=C(O)C(F)(F)F,3.3

# Species: Rattus norvegicus
# Assay: Selectivity ratio of Ki for rat delta opioid receptor expressed in rat C6 cell membranes to Ki for rat mu opioid receptor expressed in rat C6 cell membranes
# Type: cell-based
# Details: not given
# In short: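 Competition binding against 0.2 nM [3H]-diprenorphine, using C6 membranes expressing rat MOR or rat DOR (20 μg protein/tube). Run in 50 mM Tris-HCl pH 7.4, 1 h at room temperature with shaking, then filtration and scintillation counting. Nonspecific binding with 10 μM naloxone.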
row,Compound,Ratio Ki
1,Cc1cc(O)cc(C)c1C[C@H](N)C(=O)N[C@@H]1CCN(S(C)(=O)=O)c2ccc(Cc3ccccc3)cc21.O=C(O)C(F)(F)F,7

# Tested on: Mus musculus
# Assay: Antinociceptive activity in C57BL/6 mouse assessed as increase in latency to tail withdrawal by measuring time of action at 10 mg/kg, ip administered as bolus dose by warm water tail withdrawal assay
# Type: functional
# Details: not given
# In short: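 Male C57BL/6 mice; saline ip, baseline 30 min later, then single 10 mg/kg ip bolus in 5% DMSO/saline. Tail withdrawal in 50°C water (20 s cutoff) at 5, 15, 30 min and every 30 min until return to baseline; duration = time from dosing to baseline return, done only for fully active compounds.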
row,Compound,Time
1,Cc1cc(O)cc(C)c1C[C@H](N)C(=O)N[C@@H]1CCN(S(C)(=O)=O)c2ccc(Cc3ccccc3)cc21.O=C(O)C(F)(F)F,60 min
2,Cc1cc(O)cc(C)c1C[C@H](N)C(=O)N[C@@H]1CCN(C(=O)c2ccccc2)c2ccc(Cc3ccc4ccccc4c3)cc21.O=C(O)C(F)(F)F,150 min

# Biological target: T3, Kappa-type opioid receptor
# Assay: Agonist activity at human kappa opioid receptor expressed in CHO cell membranes assessed as stimulation of [35S]GTPgammaS binding measured after 1 hr
# Type: functional
# Details: cho
row,Compound,EC50
1,Cc1cc(O)cc(C)c1C[C@H](N)C(=O)N[C@@H]1CCN(C(=O)c2ccccc2)c2ccc(Cc3ccc4ccccc4c3)cc21.O=C(O)C(F)(F)F,Not Active

# Same assay, conditions: read-out: EC50
row,Compound,EC50
1,Cc1cc(O)cc(C)c1C[C@H](N)C(=O)N[C@@H]1CCN(S(C)(=O)=O)c2ccc(Cc3ccccc3)cc21.O=C(O)C(F)(F)F,121 nM

# Biological target: T3, Kappa-type opioid receptor
# Assay: Displacement of [3H]diprenorphine from human kappa opioid receptor expressed in CHO cell membranes measured after 1 hr by liquid scintillation counting method
# Details: not given
# In short: as §1
row,Compound,Ki
1,Cc1cc(O)cc(C)c1C[C@H](N)C(=O)N[C@@H]1CCN(S(C)(=O)=O)c2ccc(Cc3ccccc3)cc21.O=C(O)C(F)(F)F,8 nM
2,Cc1cc(O)cc(C)c1C[C@H](N)C(=O)N[C@@H]1CCN(C(=O)c2ccccc2)c2ccc(Cc3ccc4ccccc4c3)cc21.O=C(O)C(F)(F)F,160 nM
